Experiments:
K562 = test: Antiproliferative activity against human K562 cells assessed as reduction in cell growth at 10 uM incubated for 48 hrs by MTT assay; type: functional; set-up: scale not given: the % may be the effect or the level left
Procedure, shortened: (§1)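 Two-concentration MTT screen (10 and 100 µM; the 10 µM readings are the values here) run before full dose-response profiling. Cells seeded at 8,000–40,000 per well depending on cell size and left overnight, then exposed to compound for 48 h. MTT (2 mg/mL stock) added for 4 h, formazan dissolved in DMSO, absorbance read at 550 nm. Growth given as percent of untreated controls, averaged.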

[1] = Antiproliferative activity against human HTB-54 cells assessed as reduction in cell growth at 10 uM incubated for 48 hrs by MTT assay; type: functional; set-up: scale not given: the % may be the effect or the level left; procedure, shortened: as §1
[2] = Cytotoxicity against human 184B5 cells assessed as reduction in cell growth at 10 uM incubated for 48 hrs by MTT assay; type: cell-based; settings: read-out: Activity; procedure, shortened: as §1
PC-3 = test: Antiproliferative activity against human PC3 cells assessed as reduction in cell growth at 10 uM incubated for 48 hrs by MTT assay; type: functional; set-up: scale not given: the % may be the effect or the level left; procedure, shortened: as §1
MOLT-4 = test: Antiproliferative activity against human MOLT4 cells assessed as reduction in cell growth at 10 uM incubated for 48 hrs by MTT assay; type: functional; set-up: scale not given: the % may be the effect or the level left; procedure, shortened: as §1
HT-29 = test: Antiproliferative activity against human HT-29 cells assessed as reduction in cell growth at 10 uM incubated for 48 hrs by MTT assay; type: functional; set-up: scale not given: the % may be the effect or the level left; procedure, shortened: as §1
[3] = Cytotoxicity against human BEAS2B cells assessed as reduction in cell growth at 10 uM incubated for 48 hrs by MTT assay; type: cell-based; settings: BEAS-2B cells, read-out: Activity; procedure, shortened: as §1
CCRF-CEM = test: Antiproliferative activity against human CCRF-CEM cells assessed as reduction in cell growth at 10 uM incubated for 48 hrs by MTT assay; type: functional; set-up: scale not given: the % may be the effect or the level left; procedure, shortened: as §1
MCF7 = test: Antiproliferative activity against human MCF7 cells assessed as reduction in cell growth at 10 uM incubated for 48 hrs by MTT assay; type: functional; set-up: scale not given: the % may be the effect or the level left; procedure, shortened: as §1

SMILES	Activity (K562)	Activity [1]	inhibition at 48 h, 10 µM [2]	Activity (PC-3)	Activity (MOLT-4)	Activity (HT-29)	inhibition at 48 h, 10 µM [3]	Activity (CCRF-CEM)	Activity (MCF7)
N#C[Se]c1ccc(NC(=O)CCC(=O)O)cc1	94.9%	59.11%	84.7%	56.3%	91.48%	81.87%	67.7%	48.62%	66.51%
O=C(O)CCC(=O)Nc1ccc([Se][Se]c2ccc(NC(=O)CCC(=O)O)cc2)cc1	105.24%	88.05%	80.2%	70.9%	83.23%	91.61%	76.6%	80.57%	69.66%
O=C(O)C1CCCCC1C(=O)Nc1ccc([Se][Se]c2ccc(NC(=O)C3CCCCC3C(=O)O)cc2)cc1 (configuration not stated)	111.58%	95.11%	55%	116.42%	101.94%	99.45%	91%	-33.59%	74.45%

From ChEMBL document CHEMBL4393703, “Organoseleno cytostatic derivatives: Autophagic cell death with AMPK and JNK activation” (Eur J Med Chem, 2019)
